Our source for the C, ED50 and logP values is ChEMBL document CHEMBL1128528, “Structure-activity relationships of unsaturated analogues of valproic acid” (J Med Chem, 1995).

The test system of data set [1] is Mus musculus. The data set is described as follows: Brain concentration after 15 min of administration. The data set is classed as functional. Summed up: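 Mice (n = 5, or 4 where footnoted) were given an ED50 dose and killed at 15 min. Whole brains were homogenized in 0.32 M sucrose and stored at -78 °C. Sodium octanoate served as internal standard; samples were acidified with HCl and extracted into EtOAc. Acids were quantified as tert-butyldimethylsilyl esters by GC-MS (EI 70 eV, SIM at M+ − 57). Each sample ran in triplicate; values are mean ± SD.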

Data set [2] relates to Mus musculus. The data set is described as follows: Anticonvulsant activity against mice after intraperitoneal administration. The data set is classed as functional. As to conditions: ip. Summed up:
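Mice, 6 weeks old, eight per dose, received five ip doses of the sodium salt (4 mL/kg). Pentylenetetrazole (85 mg/kg, 10 mL/kg) was given sc at 10 min and animals were watched for 30 min. Unprotected meant a 5 s clonus with loss of balance. ED50 was read from percentage protection vs log(dose). Sedation was scored from activity and muscle tone during handling.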

Data set [3] in a line: Partition coefficient (logP). Conditions: octanol/water. The data set is classed as physicochemical. Summed up:
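Calculated with CLOGP for the undissociated acid as 1-octanol/water partition coefficient; cis and trans isomers not distinguished.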

The ED50 is the dose at which the effect has come halfway, by size or by number of responders. For orientation: logP means a log measure of how a compound divides between an organic and an aqueous phase. As to `O=C(O)C1=CCCCC1`, the C in data set [1] was determined as 1210 nM/g. In addition, the ED50 in data set [2] is 2.2 mmol/kg. Moreover, in data set [3], the logP turned out to be 1.66.
On the same counts, the results for `O=C(O)C1=CCCC1` are 500 nM/g, 4.7 mmol/kg and 1.1.
As to `CC/C=C(\CCCC)C(=O)O`, the C in data set [1] was determined as 140 nM/g. In data set [2], this compound showed an ED50 of 0.87 mmol/kg. The logP in data set [3] was 3.11.
The corresponding values for `C/C=C/C(=C\CC)C(=O)O` are 680 nM/g, 1.4 mmol/kg and 2.22.
On the same counts, the results for `O=C(O)C=C1CCCC1` are 450 nM/g, 2.3 mmol/kg and 1.72.
On the same counts, the results for `C/C=C\C(=C/CC)C(=O)O` are 350 nM/g, 0.78 mmol/kg and 2.22.
`CC/C=C(\CCC)C(=O)O`: the C in data set [1] was 260 nM/g. Besides, in data set [2], the 50% effect level (ED50) was put at a dose of 0.84 mmol/kg. Besides, in data set [3], the logP stood at 2.59.
`O=C(O)C1=CC2CCC1C2` (stereo unspecified) returned a C in data set [1] of 2150 nM/g. The compound further registered an ED50 in data set [2] of 2.9 mmol/kg. This compound came in with a logP in data set [3] of 1.42.
On the same counts, the results for `CCCC(CCC)C(=O)O` [VALPROIC ACID] are 620 nM/g, 0.83 mmol/kg and 2.72.
In data set [1], `O=C(O)C=C1CCCCC1` gave a C of 320 nM/g. In data set [2], the ED50 came to 1.4 mmol/kg. The logP in data set [3] is 2.28.
The corresponding values for `CC/C=C(\CC)C(=O)O` are 660 nM/g, 1.6 mmol/kg and 2.06.
The corresponding values for `CC(C)=CC(=O)O` are 2710 nM/g, 5.2 mmol/kg and 1.09.
On the same counts, the results for `O=C(O)C=C1CCCCCC1` are 159 nM/g, 0.96 mmol/kg and 2.84.
With `CC/C=C\C(=O)O`, the C in data set [1] stood at 4460 nM/g. For the same compound, the ED50 in data set [2] was found to be 7 mmol/kg. Further, the logP in data set [3] turned out to be 1.22.
The corresponding values for `CC/C=C/C(=O)O` are 2220 nM/g, 6 mmol/kg and 1.22.
The corresponding values for `O=C(O)C=C1CCCCCCC1` are 94 nM/g, 0.73 mmol/kg and 3.4.
The corresponding values for `CC/C=C(\C)C(=O)O` are 1520 nM/g, 4.4 mmol/kg and 1.53.
